The values below come from ChEMBL document CHEMBL1123712, “Synthesis and biological activity of novel calcium channel blockers: 2,5-dihydro-4-methyl-2-phenyl-1,5-benzothiazepine-3-carboxylic acid esters and 2,5-dihydro-4-methyl-2-phenyl-1,5-benzodiazepine-3-carboxylic acid esters” (J Med Chem, 1987).

The species named for one experiment is Oryctolagus cuniculus. Put plainly: Calcium channel blocking activity in rabbit. It counts as functional. An outline of the steps:
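Thoracic aorta strips from male New Zealand rabbits (1.8–2.4 kg) in Krebs PSS at 37 °C, gassed 95% O2/5% CO2, pH 7.35. Contracted with high-K+ (100 mM KCl, NaCl reduced equimolar) Krebs. At plateau tension, increasing concentrations added cumulatively. Relaxation normalized to initial tension. IC50 by logit transformation of concentration-response curves.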

Experiment [1] has as its target Voltage-dependent L-type calcium channel subunit alpha-1C (Canis lupus familiaris). The experiment can be described thus: Reduction in amplitude of calcium-dependent slow-response action potential by blocking voltage sensitive calcium channel.
Experiment [2] deals with Rattus norvegicus. The experiment can be described thus: Percent decrease in blood pressure in hypertensive rat at 60 mg/kg po. The experiment is classed as functional. An outline of the steps:
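Spontaneously hypertensive rats dosed orally. Read-out was percent fall in blood pressure.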

The test system of experiment [3] is Rattus norvegicus. The experiment can be described thus: Percent decrease in blood pressure in hypertensive rat at 16 mg/kg po. The experiment is classed as functional. An outline of the steps:
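Spontaneously hypertensive rats dosed orally. Blood pressure read-out expressed as percent decrease. Test agents were given […] po.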

The structures appear in SMILES notation.

Consider `CO/C(O)=C1\C(C)=Nc2ccccc2SC1c1ccccc1` (stereo unspecified), for which the concentration for half-maximal inhibition (IC50) in the experiment filed under Oryctolagus cuniculus was 1700 nM.

Turning to `CO/C(O)=C1\C(C)=Nc2ccccc2SC1c1ccccc1C(F)(F)F` (stereo unspecified), the IC50 in the experiment listed under Oryctolagus cuniculus turned out to be 12000 nM. Still for that read-out and setting: the figure for `CO/C(O)=C1\C(C)=Nc2ccccc2SC1c1ccc(OC)cc1` (stereo unspecified) is 22000 nM. Consider `CO/C(O)=C1\C(C)=Nc2ccccc2SC1c1cccc([N+](=O)[O-])c1` (stereo unspecified), for which the figures for the 50% inhibitory concentration (IC50) (in the experiment filed under Oryctolagus cuniculus; in experiment [1]) were 1200 nM and 140 nM, respectively.

`CCO/C(O)=C1\C(C)=Nc2ccccc2NC1c1cccc([N+](=O)[O-])c1` (stereo unspecified): the IC50 in the experiment filed under Oryctolagus cuniculus was found to be 1600 nM. Still for that read-out and setting: the figure for `CC1=Nc2ccccc2SC(c2cccc([N+](=O)[O-])c2)/C1=C(\O)OC(C)C` (stereo unspecified) is 500 nM. On the same count and under the same terms, the figure for `CCO/C(O)=C1\C(C)=Nc2ccccc2SC1c1cccc([N+](=O)[O-])c1` (stereo unspecified) is 400 nM. As to `COC(=O)C1=C(C)N(CCN(C)C)c2ccccc2SC1c1cccc([N+](=O)[O-])c1` (stereo unspecified), in the experiment filed under Oryctolagus cuniculus, the IC50 was 1100 nM.

In the case of `CO/C(O)=C1\C(C)=Nc2ccccc2SC1c1ccccc1[N+](=O)[O-]` (stereo unspecified), the IC50 in the experiment listed under Oryctolagus cuniculus came to 300 nM. Consider `CO/C(O)=C1\C(C)=Nc2ccccc2S(=O)(=O)C1c1ccccc1` (stereo unspecified), for which the half-maximal inhibitory concentration (IC50) in the experiment listed under Oryctolagus cuniculus came out at 10000 nM. `CO/C(O)=C1\C(C)=Nc2ccccc2SC1c1ccc([N+](=O)[O-])cc1` (stereo unspecified): the IC50 in the experiment filed under Oryctolagus cuniculus came out at 3000 nM. In the experiment with Rattus norvegicus [2], `COc1ccc([C@@H]2Sc3ccccc3N(CCN(C)C)C(=O)[C@@H]2OC(C)=O)cc1` [DILTIAZEM] gave a Decrease of 10%. Besides, the concentration for half-maximal inhibition (IC50) in the experiment filed under Oryctolagus cuniculus was found to be 1000 nM.

For `COC(=O)C1=C(C)NC(C)=C(C(=O)OC)C1c1ccccc1[N+](=O)[O-]` [NIFEDIPINE], in the experiment listed under Oryctolagus cuniculus, the IC50 came to 1 nM. The Decrease in the experiment on Rattus norvegicus [3] amounted to 25%.
